# Yeast life ext: compounds extending yeast replicative lifespan, primary screen, S. cerevisiae, OD615 | S. cerevisiae growth with nicotinamide; deaD strain in restrictive glucose medium | inhibition of the nicotinamide effect, % at 10 µM | 130,000 tested, 0.68% active | AID 775, 2007;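 active = inhibition above a set limit, placed 3 SD over the median of all compounds, cut at about 26% in these data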;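 note: 0% = nicotinamide-treated wells and 100% = cells grown without nicotinamide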
#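 Assay system: DeaD-strain S. cerevisiae. Medium: CSMM-D glucose medium, restrictive. Reagent: nicotinamide, 1.5 mM, co-present with compound. Compound: 10 µM single point, 0.25% DMSO. Schedule: culture preincubation 4 h, compound exposure 48 h, both 30 °C. Detection: absorbance at 615 nm.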
# RAM inhibit: inhibitors of the yeast RAM network, primary screen, dse1pr::URA3 reporter, 5-FOA selection. 190,000 tested, 1.8% active. S. cerevisiae dse1pr::URA3 reporter, 5-FOA growth OD615, 2 d; analog-sensitive cbk1-as2 kinase mutant strain. inhibition, % at 50 µM;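 active = inhibition above a set limit, 3 SD over mean compound inhibition, cut at about 8.4% in these data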;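 note: 0% = DMSO-only wells with no growth and 100% = 10 µM 1-NA-PP1 full growth; inhibition rescues growth on 5-FOA so higher OD means more RAM inhibition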
# Yeast growth inh: growth inhibitors of yeast BB579 in restrictive medium, primary screen, yeast lifespan-shortening project, S. cerevisiae. OD615, 48 h. inhibition, % at 10 µM. 140,000 tested, 0.51% active;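 active = inhibition above a set limit, 3 SD over the mean compound inhibition, cut at about 44% in these data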
#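 test system = yeast BB579 (DeaD) | buffer or medium = restrictive CSMM-D medium | doses = single compound dose of 10 µM, 0.25% DMSO final | times = 4 h preincubation and 48 h exposure at 30 °C | technique = culture absorbance at 615 nm | benchmarks = amphotericin B 10 µg/mL, positive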
# WT yeast gro inh: growth inhibition of WT strain, primary screen, mitochondrial fusion inhibitor project, WT and mutant strains, chemical genetic. AID 1362, 2008. 190,000 tested, 2.1% active. mitochondrial fusion phenotypic screen. inhibition, % at 10 µM; in the data active = inhibition above about 58%; tested in S. cerevisiae
# * = called active by the depositor; / = no result given. This is a sample that favours compounds with a hit; in the whole collection about 4.3% have one here.
SMILES,Yeast life ext,RAM inhibit,Yeast growth inh,WT yeast gro inh
C=CCN(CC=C)C(=S)NC(=O)/C=C/c1ccccc1,-0.5,0.7,-29.3,22.9
Cc1ccc(Sc2c(CO)c(-c3ccccc3)nn2C)cc1,/,-0.4,/,-16.6
CCCCn1c(=O)c(CCC(=O)OCC(=O)NC(=O)NCCC(C)C)nc2ccccc21,/,2.0,/,-13.8
COc1ccc(N2CCN(c3oc(Cc4ccccc4)nc3C#N)CC2)cc1,-24.0,10.6*,-26.9,-1.4
Cc1cccc(NC(=S)NCCSc2ccc(Cl)cc2)c1,/,8.6*,/,80.6*
O=C(O)c1ccc(S(=O)(=O)Nc2ccc(O)c(Sc3nc4ccccc4s3)c2)cc1,/,9.8*,/,5.0
CC(C)c1ccc(NC(=O)c2sccc2-n2cccc2)cc1,/,8.6*,/,67.2*
CCNC(=S)Nc1ccc(S(=O)(=O)Nc2cc(C)nc(C)n2)cc1,/,0.5,/,-14.3
COCCN(CCOC)S(=O)(=O)c1ccc(C(=O)Nc2sc3c(c2C(N)=O)CCCCC3)cc1,40.0*,0.1,-33.9,-9.1
CC(=O)NCCn1c(SCc2ccc(C)cc2)nc2ccccc2c1=O,-16.6,1.6,-36.0,65.3*
COc1cccc(Nc2nc(-c3cccs3)nc3ccccc23)c1,-4.4,-0.3,-42.0,66.0*
COc1ccc(CSC(=N)N)cc1[N+](=O)[O-],0.6,2.3,-74.7,-13.2
CC(=O)c1c(C)oc2ccc(N(C(C)=O)S(=O)(=O)c3ccc(Cl)c([N+](=O)[O-])c3)cc12,-3.5,2.3,-31.1,14.9
Fc1ccc(-c2cc3nc(-c4ccccc4)cc(N4CCN(CCN5CCOCC5)CC4)n3n2)cc1,-19.1,3.3,-79.4,-9.3
CC(C)(C)c1nc(SCC(=O)N2CCCC2)c2ccccc2n1,/,1.0,/,-3.8
Cc1ccccc1NC(=S)NCCO,/,1.6,/,-4.7
CC(=O)Nc1ccc(-c2cn3ccsc3n2)cc1,-5.5,0.8,-28.7,-8.1
Clc1ccc(C2=Nn3c(nnc3-c3cc(-c4ccccc4)n[nH]3)SC2)cc1,-16.5,9.1*,-71.5,96.5*
O=C(Nc1ncc2c(n1)-c1ccccc1OC2)c1ccc(F)cc1,/,0.6,/,8.1
CCCC(c1nnnn1CC1CCCO1)N1CCN(c2cc(Cl)ccc2C)CC1 (centres undefined),-6.4,0.8,-41.0,65.3*
CCOc1ccc(/C=N/NC(=O)c2c(-c3ccccc3)noc2C)cc1,8.0,10.9*,-29.8,-9.2
COc1ccc(OC)c(N2Cc3cc(C)c(C)cc3C2)c1,7.0,2.0,-6.0,3.8
CCC(C(=O)OCC(=O)Nc1cc(Cl)cc(Cl)c1)c1ccccc1 (centres undefined),1.9,10.9*,-62.5,79.3*
Cc1ccc(-c2cc(C(=O)N/N=C\c3cnn(C)c3C)c3ccccc3n2)cc1C,-2.9,0.2,-13.1,19.0
CN(C)c1nc(N(C)C)nc(N(C#N)CCOc2ccccc2)n1,/,9.8*,-45.8,15.7
SMILES,Yeast life ext,RAM inhibit,Yeast growth inh,WT yeast gro inh
CCOC(=O)C1(Cc2cccc(OC)c2)CCN(CC2CC=CCC2)CC1 (centres undefined),/,0.8,/,-2.7
CO/N=C\CC(=O)Nc1ccc(Oc2ccccc2)cc1,/,1.9,/,-6.5
CC(C)Cc1cc(C(=O)Nc2sc3c(c2C#N)CCCC3)no1,-3.1,9.9*,-34.0,16.4
CCOC(=O)c1c(C)oc2c1c(C(c1cccnc1)N1CCCCC1)c(O)c1ccccc12 (centres undefined),50.2*,1.1,-35.3,70.7*
C=CCN1C(=O)N/C(=C/c2ccc(C)o2)C1=O,-4.4,3.0,-36.5,-6.8
O=C1c2cccc(OCC(=O)N3CCCc4ccccc43)c2CCN1Cc1ccc(F)cc1,5.3,6.6,-28.7,65.3*
COc1cccc(CNC(=O)Cc2ccc(-n3c(=O)[nH]c4ccccc4c3=O)cc2)c1,4.5,9.0*,-27.6,-9.0
O=C(NN1CCOCC1)c1cc(S(=O)(=O)Nc2cccc(C(F)(F)F)c2)ccc1Cl,0.6,-0.1,-13.4,-10.0
O=C(N/N=C/c1ccc(O)cc1)c1[nH]c2ccc(Br)cc2c1-c1ccccc1,-1.8,2.9,-21.8,-0.1
O=C1N=C(N2CCc3ccccc3C2)S/C1=C\c1cccc(O)c1,-3.3,7.5,-27.6,-11.9
O=C(NCc1ccco1)c1cc2sccc2n1Cc1ccccc1,/,9.9*,-45.8,61.0*
c1ccc2c(c1)[nH]c1c(N3CCSCC3)ncnc12,-30.6,0.7,-30.5,39.5
CC(Cc1cccs1)NC(=S)Nc1ccc(Cl)c(Cl)c1 (centres undefined),-3.3,3.1,3.9,57.4
CC1=NN(c2nc3ccccc3[nH]2)C(=O)/C1=C/N(C)C,/,-0.1,/,85.0*
COc1ccc(Cn2nnnc2C(C(C)C)N2CCc3ccccc32)cc1 (centres undefined),8.3,11.3*,-7.3,30.2
CC(C)(C)c1ccc(-c2n[nH]c(=S)n2C2CCCC2)cc1,9.1,1.1,-27.8,71.6*
Cc1ccc(Cl)cc1N1CCN(CC(=O)NC2CCCc3ccccc32)CC1 (centres undefined),-1.9,0.9,-4.3,74.1*
CCNC(=S)N(Cc1cccs1)Cc1cc2cc(OCC)ccc2[nH]c1=O,4.8,2.1,-15.9,-12.7
COc1ccc(CCNC(=S)Nc2cc(C)ccc2C)cc1,-12.3,0.0,-37.5,63.3*
CCOc1ccc(NC(=O)c2cccc(OC(=S)N3CCOCC3)c2)cc1,/,3.0,/,-10.8
O=C(Nc1ccccc1)c1ccc(-c2ccccc2Cl)o1,-2.2,6.5,-41.6,27.6
CNC(=S)N1CCN(C(c2ccccc2)c2ccccc2)CC1,/,1.2,/,70.3*
Cc1ccc(C)c(NC(=S)NCCSc2ccc(Cl)cc2)c1,-4.2,8.0,41.5,77.8*
CCOC(=O)C(C(=O)OCC)c1cc(Br)c2noc3c2c1C(=O)c1ccccc1-3,46.2*,7.4,-24.8,21.3
CC(=O)Nc1cccc(NC(=O)c2cc(-c3cccnc3)nc3ccc(Br)cc23)c1,-7.4,2.8,-39.0,2.4
SMILES,Yeast life ext,RAM inhibit,Yeast growth inh,WT yeast gro inh
CCc1ccc2c(c1)C1(NN=C(c3cccc4ccccc34)S1)C(=O)N2 (centres undefined),/,0.4,66.0*,19.0
CCOC(=O)C1(CCc2ccccc2)CCN(C(=O)[C@@H]2C[C@@H](C)NC(=S)N2)CC1,/,0.9,/,1.0
Cc1ccc(C(=O)NCC(=O)OCC(=O)c2ccc3c(c2)NC(=O)CO3)cc1C,/,1.9,/,-1.7
CC1C/C(=N\NC(=S)NC(C)C)CC(C)(C)C1 (centres undefined),-6.8,1.9,-28.6,65.0*
O=C(NC1CCS(=O)(=O)C1)c1cccnc1 (centres undefined),/,1.1,/,-20.1
O/N=C/c1cc(Cl)ccc1OCc1cccc2ccccc12,-8.6,3.2,75.6*,96.8*

# Screening data from PubChem.
